Measured values from ChEMBL document CHEMBL2177095, “Discovery of selective and potent inhibitors of gram-positive bacterial thymidylate kinase (TMK)” (J Med Chem, 2012).
Converted amounts (≈) assume the structure as drawn.

What was measured:
[1] = Inhibition of Staphylococcus aureus thymidylate kinase assessed as effect on conversion of dTDP to dTMP by luciferin/luciferase reporter gene based assay
[2] = Inhibition of Streptococcus pneumoniae thymidylate kinase assessed as effect on conversion of dTDP to dTMP by luciferin/luciferase reporter gene based assay
[3] = tested on: Staphylococcus aureus; test: Antimicrobial activity against methicillin and quinolone-resistant Staphylococcus aureus by broth microdilution method; format: functional
Method in brief: (§1)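 MICs were determined against bacterial strains from the AstraZeneca collection. For S. aureus, MSQS means methicillin- and quinolone-sensitive, and MRQR means methicillin- and quinolone-resistant.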

[4] = tested on: Staphylococcus aureus; test: Antimicrobial activity against methicillin and quinolone-sensitive Staphylococcus aureus by broth microdilution method; format: functional; method in brief: as §1
[5] = tested on: Streptococcus pneumoniae; test: Antimicrobial activity against Streptococcus pneumoniae by broth microdilution method; format: functional
Method in brief: (§2)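 Test organisms were strains from the AstraZeneca collection.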

[6] = Partition coefficient, log D of the compound at pH 7.4 by shake flask method; conditions: octanol/water
[7] = tested on: Candida albicans; test: Toxicity against Candida albicans; format: organism-based
[8] = Toxicity against human A549 cells; format: cell-based; conditions: read-out: MIC
[9] = target: T1, Thymidylate kinase (Homo sapiens, UniProt P23919); test: Inhibition of human thymidylate kinase assessed as effect on ATP production by Escherichia coli DdlA and Malachite green reagent based assay
T1 sequence (P23919 whole entry): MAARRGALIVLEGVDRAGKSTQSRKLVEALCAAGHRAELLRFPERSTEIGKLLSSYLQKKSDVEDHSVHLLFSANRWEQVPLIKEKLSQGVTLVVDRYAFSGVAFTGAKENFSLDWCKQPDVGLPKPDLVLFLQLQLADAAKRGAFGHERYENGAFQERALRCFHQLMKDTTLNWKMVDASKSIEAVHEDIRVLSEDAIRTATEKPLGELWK

[10] = Toxicity in Staphylococcus aureus infected mouse thigh infection model assessed as incidence of adverse events; format: organism-based, Thigh muscle; conditions: in vivo
[11] = tested on: Staphylococcus aureus; test: Antimicrobial activity against Staphylococcus aureus infected in mouse thigh infection model assessed as compound dose causing microbial infection stasis administered as single dose; format: functional, Thigh muscle
[12] = tested on: Enterococcus faecalis; test: Antimicrobial activity against vancomycin-resistant Enterococcus faecalis by broth microdilution method; format: functional; method in brief: as §1
[13] = tested on: Enterococcus faecium; test: Antimicrobial activity against linezolid-resistant Enterococcus faecium by broth microdilution method; format: functional; method in brief: as §1
[14] = tested on: Staphylococcus epidermidis; test: Antimicrobial activity against Staphylococcus epidermidis by broth microdilution method; format: functional; method in brief: as §2
[15] = tested on: Streptococcus pyogenes; test: Antimicrobial activity against Streptococcus pyogenes by broth microdilution method; format: functional; method in brief: as §2

Compound | IC50 [1] | IC50 [2] | MIC [3] | MIC [4] | MIC [5] | logD [6] | also measured
Cc1cn([C@H]2CCCN(Cc3cccc(Oc4cccc(Br)c4)c3)C2)c(=O)[nH]c1=O | 600 nM | 100 nM | – | – | – | – | –
CC[C@H](c1ccc(C(=O)O)c(Oc2cccc(Cl)c2)c1)N1CCC[C@H](n2cc(C)c(=O)[nH]c2=O)C1 (racemic) | 13.7 nM | 0.6 nM | 2 µg/mL (≈ 4.02 µM) | 2 µg/mL (≈ 4.02 µM) | 0.1 µg/mL (≈ 0.201 µM) | 0.2 | –
Cc1cn(C2CCCN(Cc3cccc(Oc4cccc(C(F)(F)F)c4)c3)C2)c(=O)[nH]c1=O (racemic) | – | 15000 nM | – | – | – | – | –
CCC[C@H](c1ccc(C(=O)O)c(Oc2cccc(Cl)c2)c1)N1CCC[C@H](n2cc(C)c(=O)[nH]c2=O)C1 | 8.3 nM | 0.3 nM | 1 µg/mL (≈ 1.95 µM) | 1 µg/mL (≈ 1.95 µM) | 0.05 µg/mL (≈ 0.0977 µM) | – | MIC [7]: > 64 µg/mL; MCC [8]: > 64 µg/mL; IC50 [9]: 150000 nM
Cc1cn([C@H]2CCCN([C@H](CC3CCOCC3)c3ccc(C(=O)O)c(Oc4cccc(Cl)c4)c3)C2)c(=O)[nH]c1=O | 1.6 nM | < 0.1 nM | 8 µg/mL (≈ 14.1 µM) | 16 µg/mL (≈ 28.2 µM) | 0.1 µg/mL (≈ 0.176 µM) | -0.25 | –
Cc1cn([C@H]2CCCN([C@@H](C)c3ccc(C(=O)O)c(Oc4cccc(Cl)c4)c3)C2)c(=O)[nH]c1=O | 29.3 nM | 1 nM | 8 µg/mL (≈ 16.5 µM) | 8 µg/mL (≈ 16.5 µM) | 0.25 µg/mL (≈ 0.517 µM) | -0.3 | –
Cc1ccc(Oc2cccc(CN3CCC[C@H](n4cc(C)c(=O)[nH]c4=O)C3)c2)cc1Cl | 1900 nM | 1000 nM | – | – | – | – | –
Cc1cn([C@H]2CCCN(Cc3cccc(Oc4ccc(Cl)c(Cl)c4)c3)C2)c(=O)[nH]c1=O | 2600 nM | 400 nM | – | – | – | – | –
Cc1cn([C@H]2CCCN(Cc3ccc(C(=O)O)c(Oc4cccc(F)c4)c3)C2)c(=O)[nH]c1=O | 339 nM | 28 nM | 128 µg/mL (≈ 282 µM) | 128 µg/mL (≈ 282 µM) | 32 µg/mL (≈ 70.6 µM) | -1 | –
Cc1cn(C2CCCN(Cc3cccc(Oc4ccc(Cl)cc4)c3)C2)c(=O)[nH]c1=O (racemic) | 35000 nM | 1300 nM | – | – | – | – | –
Cc1cn([C@H]2CCCN([C@@H](CC(C)(C)C)c3ccc(C(=O)O)c(Oc4cccc(Br)c4)c3)C2)c(=O)[nH]c1=O | 2.8 nM | 0.6 nM | 1 µg/mL (≈ 1.71 µM) | 2 µg/mL (≈ 3.42 µM) | 0.03 µg/mL (≈ 0.0513 µM) | 1.2 | –
Cc1cn([C@H]2CCCN(Cc3cccc(Oc4ccc(Cl)cc4)c3)C2)c(=O)[nH]c1=O | 8500 nM | 400 nM | – | – | – | – | –
Cc1cn([C@H]2CCCN(Cc3cccc(Oc4cc(F)cc(Cl)c4)c3)C2)c(=O)[nH]c1=O | 2100 nM | 100 nM | – | – | – | – | –
CCC(C)(C)C[C@H](c1ccc(C(=O)O)c(Oc2cccc(Cl)c2)c1)N1CCC[C@H](n2cc(C)c(=O)[nH]c2=O)C1 | 1 nM | 0.3 nM | 0.1 µg/mL (≈ 0.18 µM) | 0.25 µg/mL (≈ 0.451 µM) | 0.05 µg/mL (≈ 0.0902 µM) | 1.4 | MIC [7]: > 64 µg/mL; MCC [8]: > 64 µg/mL; IC50 [9]: 43400 nM
Cc1cn([C@H]2CCCN(Cc3cccc(Oc4cc(Cl)cc(Cl)c4)c3)C2)c(=O)[nH]c1=O | 1500 nM | 400 nM | – | – | – | – | –
Cc1cn([C@H]2CCCN([C@H](CC34CC5CC(CC(C5)C3)C4)c3ccc(C(=O)O)c(Oc4cccc(Br)c4)c3)C2)c(=O)[nH]c1=O | 1.1 nM | 0.1 nM | 0.1 µg/mL (≈ 0.151 µM) | 0.25 µg/mL (≈ 0.377 µM) | 0.03 µg/mL (≈ 0.0453 µM) | 2.5 | –
Cc1cn([C@@H]2CCCN(Cc3cccc(Oc4ccc(Cl)cc4)c3)C2)c(=O)[nH]c1=O | > 200000 nM | 5100 nM | – | – | – | – | –
Cc1cn([C@H]2CCCN([C@@H](CC(C)C)c3ccc(C(=O)O)c(Oc4cccc(Cl)c4)c3)C2)c(=O)[nH]c1=O | 13.5 nM | 0.6 nM | 2 µg/mL (≈ 3.8 µM) | 2 µg/mL (≈ 3.8 µM) | 0.05 µg/mL (≈ 0.0951 µM) | 0.9 | –
Cc1cn([C@H]2CCCN([C@H](CC(C)(C)C)c3ccc(C(=O)O)c(Oc4cccc(Br)c4)c3)C2)c(=O)[nH]c1=O | 0.8 nM | 0.2 nM | 0.25 µg/mL (≈ 0.428 µM) | 0.25 µg/mL (≈ 0.428 µM) | 0.02 µg/mL (≈ 0.0342 µM) | 1.1 | NOAEL [10]: 800 mg/kg/day; MIC [7]: > 64 µg/mL; Activity [11]: 150 mg/kg; MCC [8]: > 64 µg/mL; MIC [12]: 1 µg/mL (≈ 1.71 µM); MIC [13]: 0.25 µg/mL (≈ 0.428 µM); MIC [14]: 2 µg/mL (≈ 3.42 µM); MIC [15]: 0.08 µg/mL (≈ 0.137 µM); IC50 [9]: 62000 nM
CC[C@@H](c1ccc(C(=O)O)c(Oc2cccc(Cl)c2)c1)N1CCC[C@H](n2cc(C)c(=O)[nH]c2=O)C1 | 18.3 nM | 3 nM | 4 µg/mL (≈ 8.03 µM) | 2 µg/mL (≈ 4.02 µM) | 0.25 µg/mL (≈ 0.502 µM) | 0.2 | –
